Common to all, as to format: functional, cell-based
The target of test [1] is T1, Androgen receptor (Homo sapiens) (UniProt P10275).
T1 sequence (whole entry): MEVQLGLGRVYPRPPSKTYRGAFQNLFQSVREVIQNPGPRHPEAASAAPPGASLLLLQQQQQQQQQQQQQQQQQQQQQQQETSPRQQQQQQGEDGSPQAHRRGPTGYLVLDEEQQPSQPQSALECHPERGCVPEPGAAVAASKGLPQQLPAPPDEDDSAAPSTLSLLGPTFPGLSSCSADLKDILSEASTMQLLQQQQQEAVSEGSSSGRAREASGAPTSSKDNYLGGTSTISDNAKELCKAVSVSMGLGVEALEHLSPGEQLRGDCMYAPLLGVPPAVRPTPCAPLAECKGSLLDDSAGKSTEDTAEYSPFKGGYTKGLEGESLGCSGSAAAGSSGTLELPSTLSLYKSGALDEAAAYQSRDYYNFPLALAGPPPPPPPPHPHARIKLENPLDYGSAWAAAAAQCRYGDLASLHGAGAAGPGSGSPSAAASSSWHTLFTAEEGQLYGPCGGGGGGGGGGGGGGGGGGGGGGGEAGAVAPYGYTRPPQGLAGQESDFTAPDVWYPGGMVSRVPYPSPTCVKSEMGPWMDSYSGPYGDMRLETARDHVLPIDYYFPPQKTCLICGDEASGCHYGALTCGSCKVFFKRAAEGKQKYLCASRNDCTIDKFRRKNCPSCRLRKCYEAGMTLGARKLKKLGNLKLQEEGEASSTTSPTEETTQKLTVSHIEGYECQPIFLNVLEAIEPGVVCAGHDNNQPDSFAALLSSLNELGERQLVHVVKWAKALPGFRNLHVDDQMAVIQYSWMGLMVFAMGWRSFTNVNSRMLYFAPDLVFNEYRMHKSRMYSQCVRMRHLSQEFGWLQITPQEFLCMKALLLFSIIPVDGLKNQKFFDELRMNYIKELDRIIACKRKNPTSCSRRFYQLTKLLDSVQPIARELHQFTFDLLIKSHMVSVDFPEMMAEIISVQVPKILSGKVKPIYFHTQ
Nature of the test: Antagonist activity at wild type androgen receptor in human PC3 cells transiently transfected with pCMV-MMTV-Luc assessed as suppression of DHT-induced receptor transactivation. Conditions: PC-3. The method, boiled down: (§1)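 PC-3 cells seeded 24 h before co-transfection with MMTV-luciferase reporter (100 ng), the wild-type, T877A, W741C or H874Y AR plasmid (10 ng) and Renilla null luciferase (10 ng) using Lipofectamine 2000. Medium switched after 5 h to phenol red-free RPMI 1640 with 10% charcoal-stripped FBS. After 16 h, 0.1 nM DHT ± compound (0.1, 1.0 µM) for 24 h. Dual-luciferase read-out, Renilla-standardized, normalized to DHT alone (100%).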

In the next test the test system is PC-3. The experiment in a line: Cytotoxicity against androgen-independent human PC3 cells after 72 hrs by MTT assay. Conditions: PC-3, 72 h. The method, boiled down:
(§2)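 Cells seeded at 6000–7000 per well in RPMI 1640 with 10% FBS, penicillin and streptomycin, left overnight, then exposed to a range of concentrations from DMSO stock (final DMSO 0.5%) for 72 h. MTT added for a further 2 h and formazan from viable cells read. IC50 taken from survival curves, 50% inhibition relative to 0.5% DMSO control; top concentration 150 µM.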

Test [2] in a line: Cytotoxicity against androgen-independent human C4-2B cells with T877A mutant after 72 hrs by MTT assay. The following applies: LNCaP C4-2B. In short, it runs like this:
as §2
Background: Formazan colour is commonly taken as a measure of viable cells.

A short description of test [3]: Cytotoxicity against androgen-dependent human MDA PCa 2b cells with T877A/L701H AR mutant after 72 hrs by MTT assay. In short, it runs like this:
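Seeded at 6000–7000 cells per well in BRFF-HPC1 medium with 20% FBS, incubated overnight, then treated with serial concentrations diluted from DMSO stock (final DMSO 0.5%) for 72 h. Viability by MTT, 2 h with reagent, formazan measured. IC50 from survival curves as 50% inhibition versus 0.5% DMSO vehicle; maximum concentration tested 150 µM.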

The test system of a further test is CWR22R. The experiment in a line: Cytotoxicity against human 22Rv1 cells with H874Y AR mutant after 72 hrs by MTT assay. The following applies: 22Rv1, 72 h. In short, it runs like this: as §2
The next test deals with LNCaP. Nature of the test: Cytotoxicity against androgen-dependent human LNCAP cells with T877A AR mutant after 72 hrs by MTT assay. In short, it runs like this: as §2
Test [4] relates to T2, Androgen receptor (Homo sapiens), P10275 [W742C].
T2 sequence (whole entry): T1 sequence (whole entry) with W742C
Nature of the test: Antagonist activity at androgen receptor W741C mutant in human PC3 cells transiently transfected with pCMV-MMTV-Luc assessed as suppression of DHT-induced receptor transactivation. Conditions: PC-3. In short, it runs like this:
as §1

Positions count from the first letter of the chain named.

The IC50 is the point on the concentration scale where inhibition reaches its midpoint. Low values mean greater potency, high ones weaker potency.

With `CC1=C(/C=C/C(=O)/C=C/c2cccc(C(F)(F)F)c2)C(C)(C)CCC1O` (configuration not stated), the Activity entry in test [1] and in test [4] was “Dose-dependent effect” each time. For the same compound, the 50% inhibitory concentration (IC50) is 3500 nM with PC-3; 1400 nM in test [2]; 2600 nM in test [3]; 1700 nM in the test with CWR22R; 740 nM in the test on LNCaP.

Values taken from ChEMBL document CHEMBL1136847, “Syntheses and potential anti-prostate cancer activities of ionone-based chalcones” (Bioorg Med Chem Lett, 2009).
